{
  "source": "paper PMC4014002",
  "about": "(The FEBS journal, 2014)",
  "key": {"[1]": {"system": "L-FABP T94A variant human subjects", "conditions": "cited from earlier work"}, "[2]": {"target": "T1, rat L-FABP (Rattus norvegicus, UniProt P02692)", "T1 sequence (P02692 1-127)": "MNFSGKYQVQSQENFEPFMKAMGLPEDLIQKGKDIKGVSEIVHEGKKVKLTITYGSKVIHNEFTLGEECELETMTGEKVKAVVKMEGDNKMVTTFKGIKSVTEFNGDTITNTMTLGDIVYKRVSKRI", "test": "ANS displacement assay", "format": "binding", "summary_of_the_method": "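Recombinant rat L-FABP (500nM, quantified by amino acid analysis) incubated 10 min with ANS (35μM) at pH 7.4, then titrated with small ligand aliquots. ANS emission scanned 410–600nm (380nm excitation). % ANS fluorescence remaining plotted vs ligand concentration gives EC50.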"}, "[3]": {"target": "T2, human wild-type L-FABP T94T (Homo sapiens, UniProt P07148)", "T2 sequence (P07148 1-127)": "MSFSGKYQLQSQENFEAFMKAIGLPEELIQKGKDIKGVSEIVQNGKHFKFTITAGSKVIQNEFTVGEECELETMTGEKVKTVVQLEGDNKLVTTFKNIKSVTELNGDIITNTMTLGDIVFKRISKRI", "test": "ANS displacement assay", "format": "binding"}, "[4]": {"target": "T3, human L-FABP T94A variant (Homo sapiens, UniProt P07148, T94A)", "T3 sequence (P07148 1-127 T94A)": "T2 sequence (P07148 1-127) with T94A", "test": "ANS displacement assay", "format": "binding"}, "[5]": {"target": "T94T and T94A", "conditions": "cited from earlier work"}, "[6]": {"target": "T3, human L-FABP T94A variant", "test": "Circular dichroism, ligand-induced secondary structure change", "conditions": "T94A 0.5 μM, 5 μM ligand, CD", "summary_of_the_method": "(§1)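 Recombinant delipidated L-FABP (0.5 μM, by amino acid analysis) in 10 mM potassium phosphate pH 7.4. Ligand added to 5 μM from a 500 μM ethanol stock, giving 1% ethanol final. Stirred 10 min at 25 °C, then scanned 185–250 nm. Ten scans were averaged, buffer/ligand/ethanol background subtracted and smoothed. Secondary structure was analysed by CONTIN against the SDP48 reference set, and % change was taken relative to protein alone.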"}, "[7]": {"target": "T1, rat L-FABP", "test": "Circular dichroism, ligand-induced secondary structure change", "conditions": "rat L-FABP 0.5 μM, 5 μM ligand, CD", "summary_of_the_method": "as §1"}, "[8]": {"target": "T2, human wild-type L-FABP T94T", "test": "Circular dichroism, ligand-induced secondary structure change", "conditions": "T94T 0.5 μM, 5 μM ligand, CD", "summary_of_the_method": "as §1"}, "[9]": {"target": "T1, rat L-FABP", "test": "ANS binding to L-FABP"}, "[10]": {"target": "T2, human wild-type L-FABP T94T", "test": "ANS binding to L-FABP"}, "[11]": {"target": "T3, human L-FABP T94A variant", "test": "ANS binding to L-FABP"}, "[12]": {"target": "human L-FABP", "conditions": "human L-FABP bound one ANS; cited from earlier work"}, "[13]": {"conditions": "read-out: ANS Displacement – Ki, rat L-FABP 500nM, ANS 35μM, ND: no displacement"}, "[14]": {"conditions": "read-out: ANS Displacement – Ki, T94T 500nM, ANS 35μM, ND: no displacement"}, "[15]": {"conditions": "read-out: ANS Displacement – Ki, T94A 500nM, ANS 35μM, ND: no displacement"}},
  "note": "Residue numbers refer to the chain shown, from its start. “And” between values parts separate entries of the source, which are not always exact repeats. Identical values can stand only once. Counter-ions that a name gives are not always drawn. Like-named read-outs stand apart in the source and are kept apart here.",
  "data": [
    {"smiles": "CC(C)OC(=O)C(C)(C)Oc1ccc(C(=O)c2ccc(Cl)cc2)cc1", "note": "[fenofibrate]", "values": [
      {"measurement": "lowering of elevated plasma triglyceride to basal levels", "setting": "[1]", "result": "less effective in lowering elevated plasma triglyceride to basal levels"}
    ]},
    {"smiles": "CCCCCCCCCCCCCCCCCC(=O)O", "note": "[Stearic acid]", "values": [
      {"measurement": "Ki", "setting": "[2]", "result": "37 ± 4", "unit": "nM"},
      {"measurement": "Ki", "setting": "[3]", "result": "29 ± 2", "unit": "nM"},
      {"measurement": "Ki", "setting": "[4]", "result": "28 ± 1", "unit": "nM"}
    ]},
    {"smiles": "CC(C)(Oc1ccc(C(=O)c2ccc(Cl)cc2)cc1)C(=O)O", "note": "[fenofibric acid]", "values": [
      {"measurement": "Ki, T94T compared with T94A", "setting": "[5]", "result": "same (or similar) Ki"}
    ]},
    {"smiles": "CCCCCCCC/C=C\\CCCCCCCC(=O)O", "note": "[Oleic acid, oleic acid]", "values": [
      {"measurement": "Ki", "setting": "[2]", "result": "43 ± 2", "unit": "nM"}
    ]},
    {"smiles": "CCCCC/C=C\\C/C=C\\CCCCCCCC(=O)O", "note": "[Linoleic acid, linoleic acid]", "values": [
      {"measurement": "Ki", "setting": "[2]", "result": "81 ± 5", "unit": "nM"},
      {"measurement": "Ki", "setting": "[3]", "result": "113 ± 5", "unit": "nM"},
      {"measurement": "Ki", "setting": "[4]", "result": "132 ± 3", "unit": "nM"}
    ]},
    {"smiles": "CCCCCCCC/C=C\\CCCCCCCC(=O)SCCNC(=O)CCNC(=O)[C@H](O)C(C)(C)COP(=O)(O)OP(=O)(O)OC[C@H]1O[C@@H](n2cnc3c(N)ncnc32)[C@H](O)[C@@H]1OP(=O)(O)O", "note": "[Oleoyl CoA, Oleoyl Coenzyme A]", "values": [
      {"measurement": "Ki", "setting": "[2]; [13]", "result": "2410 ± 120", "unit": "nM"},
      {"measurement": "Ki", "setting": "[3]; [14]", "result": "1110 ± 40", "unit": "nM"},
      {"measurement": "Ki", "setting": "[4]; [15]", "result": "1030 ± 20", "unit": "nM"}
    ]},
    {"smiles": "CCC=CCC=CCC=CCC=CC/C=C\\CCCC(=O)O", "note": "[Eicosapentaenoic acid, cis-5,8,11,14,17-eicosapentaenoic acid]", "values": [
      {"measurement": "Ki", "setting": "[2]", "result": "240 ± 30", "unit": "nM"},
      {"measurement": "Ki", "setting": "[3]", "result": "200 ± 30", "unit": "nM"},
      {"measurement": "Ki", "setting": "[4]", "result": "190 ± 10", "unit": "nM"}
    ]},
    {"smiles": "CCCCC/C=C\\C/C=C\\C/C=C\\C/C=C\\CCCC(=O)O", "note": "[Arachidonic acid, arachidonic acid]", "values": [
      {"measurement": "Ki", "setting": "[2]", "result": "110 ± 6", "unit": "nM"},
      {"measurement": "Ki", "setting": "[3]", "result": "113 ± 6", "unit": "nM"},
      {"measurement": "Ki", "setting": "[4]", "result": "108 ± 6", "unit": "nM"},
      {"measurement": "change in secondary structure (L-FABP/ligand – L-FABP only)", "setting": "[6]", "result": "< 8", "unit": "%"}
    ]},
    {"smiles": "CCCCCCCC/C=C\\CCCCCCCC(=O)O[C@@H](CO)COC(=O)CCCCCCCCCCCCCCC", "note": "[PODG, 1-palmitoyl-2-oleoyl-sn-glycerol]", "values": [
      {"measurement": "change in secondary structure (L-FABP/ligand – L-FABP only)", "setting": "[7]", "result": "no or only small changes"},
      {"measurement": "change in secondary structure (L-FABP/ligand – L-FABP only)", "setting": "[8]", "result": "no or only small changes"},
      {"measurement": "change in secondary structure (L-FABP/ligand – L-FABP only)", "setting": "[6]", "result": "no or only small changes"}
    ]},
    {"smiles": "CCCCCCCCCCCCCCCC(=O)O", "note": "[Palmitic acid, palmitic acid]", "values": [
      {"measurement": "Ki", "setting": "[2]", "result": "48 ± 1", "unit": "nM"},
      {"measurement": "Ki", "setting": "[3]", "result": "38 ± 1", "unit": "nM"},
      {"measurement": "Ki", "setting": "[4]", "result": "43 ± 1", "unit": "nM"}
    ]},
    {"smiles": "CC/C=C\\C/C=C\\C/C=C\\C/C=C\\C/C=C\\C/C=C\\CCC(=O)O", "note": "[Docosahexaenoic acid, cis-4,7,10,13,16,19-docosahexaenoic acid]", "values": [
      {"measurement": "Ki", "setting": "[2]", "result": "81 ± 15", "unit": "nM"},
      {"measurement": "Ki", "setting": "[3]", "result": "72 ± 5", "unit": "nM"},
      {"measurement": "Ki", "setting": "[4]", "result": "65 ± 9", "unit": "nM"}
    ]},
    {"smiles": "CCCCCCCC/C=C\\CCCCCCCC(=O)OC[C@@H](O)COP(=O)(O)O", "note": "[LPA, Oleoyl-L-α-lysophosphatidic acid sodium salt]", "values": [
      {"measurement": "Ki", "setting": "[3]; [14]", "result": "52 ± 7", "unit": "nM"},
      {"measurement": "Ki", "setting": "[4]; [15]", "result": "36 ± 4", "unit": "nM"}
    ]},
    {"smiles": "CC(C)CCC[C@@H](C)CCC[C@@H](C)CCCC(C)CC(=O)O", "note": "(stereo partly drawn) [phytanic acid]", "values": [
      {"measurement": "Ki, T94T compared with T94A", "setting": "[5]", "result": "same (or similar) Ki"}
    ]},
    {"smiles": "O=S(=O)(O)c1cccc2cccc(Nc3ccccc3)c12", "note": "[ANS, 1-anilinonaphthalene-8-sulfonic acid]", "values": [
      {"measurement": "Kd", "setting": "[9]", "result": "2500 ± 200", "unit": "nM"},
      {"measurement": "Fluorescence emission Maximum", "setting": "[9]; ANS bound to rat L-FABP", "result": 477, "unit": "nm"},
      {"measurement": "Bmax", "setting": "[9]; forward titration, 500nM rat L-FABP", "result": "1.4 and 1.42 ± 0.01"},
      {"measurement": "A.U./nM when fully bound (ANS fluorescence intensity/nM)", "setting": "[9]; reverse titration, ANS 100nM, rat L-FABP", "result": "0.8 A.U./nM and 0.78 ± 0.02 A.U./nM"},
      {"measurement": "Kd", "setting": "[10]", "result": "2300 ± 100", "unit": "nM"},
      {"measurement": "Fluorescence emission Maximum", "setting": "[10]; ANS bound to T94T", "result": 480, "unit": "nm"},
      {"measurement": "A.U./nM when fully bound (ANS fluorescence intensity/nM)", "setting": "[10]; reverse titration, ANS 100nM, T94T", "result": "1.0 A.U./nM and 1.03 ± 0.01 A.U./nM"},
      {"measurement": "Kd", "setting": "[11]", "result": "2400 ± 100", "unit": "nM"},
      {"measurement": "Fluorescence emission Maximum", "setting": "[11]; ANS bound to T94A", "result": 480, "unit": "nm"},
      {"measurement": "A.U./nM when fully bound (ANS fluorescence intensity/nM)", "setting": "[11]; reverse titration, ANS 100nM, T94A", "result": "1.0 A.U./nM and 0.98 ± 0.04 A.U./nM"},
      {"measurement": "Kd", "setting": "[12]", "result": 2000, "unit": "nM"}
    ]},
    {"smiles": "CCCCCCCC/C=C\\CCCCCCCC(=O)OC(CO)CO", "note": "[2-OMG, 2-oleoyl glycerol]", "values": [
      {"measurement": "change in secondary structure (L-FABP/ligand – L-FABP only)", "setting": "[7]", "result": "no or only small changes"},
      {"measurement": "change in secondary structure (L-FABP/ligand – L-FABP only)", "setting": "[8]", "result": "no or only small changes"},
      {"measurement": "change in secondary structure (L-FABP/ligand – L-FABP only)", "setting": "[6]", "result": "no or only small changes"}
    ]},
    {"smiles": "CCCCCCCC/C=C\\CCCCCCCC(=O)O[C@H](COC(=O)CCCCCCCCCCCCCCC)COP(=O)(O)O", "note": "[POPA, 1-palmitoyl-2-Oleoyl-sn-Glycero-3-Phosphate monosodium salt]", "values": [
      {"measurement": "Ki", "setting": "[2]; [13]", "result": "9100 ± 800", "unit": "nM"},
      {"measurement": "Ki", "setting": "[3]; [14]", "result": "2800 ± 300", "unit": "nM"},
      {"measurement": "Ki", "setting": "[4]; [15]", "result": "2800 ± 200", "unit": "nM"}
    ]}
  ]
}
